In ChEMBL document CHEMBL1821705 (J Med Chem, 2011):

Assays:
[1] = target: Vascular endothelial growth factor receptor 2 (Homo sapiens, UniProt P35968); test: Inhibition of KDR activity by TR-FRET assay
[2] = Clearance in human liver microsome at 1 uM after 30 mins by LC/MS analysis in the presence of NADPH; format: ADME; settings: liver microsomes
Procedure, shortened: (§1)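 Compound at 1 μM incubated with human or mouse liver microsomes (0.5 mg protein/mL) in 50 mM phosphate buffer pH 7.4 with 1 mM NADPH, 37 °C, 30 min. Stopped with acetonitrile, centrifuged. Remaining compound in the supernatant quantified by LC/MS.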

KARPAS-299 [3] = test: cells; settings: Homo sapiens, KARPAS-299, 96 h
[4] = target: Hepatocyte growth factor receptor (Homo sapiens, UniProt P08581); test: Inhibition of MET activity by TR-FRET assay
[5] = target: Mast/stem cell growth factor receptor Kit (Homo sapiens, UniProt P10721); test: Inhibition of KIT activity by TR-FRET assay
[6] = Clearance in mouse liver microsome at 1 uM after 30 mins by LC/MS analysis in the presence of NADPH; format: ADME; settings: liver microsomes; procedure, shortened: as §1
[7] = target: ALK tyrosine kinase receptor (Homo sapiens, UniProt Q9UM73)
KARPAS-299 [8] = test: Antitumor activity against human KARPAS299 xenografted in SCID mouse assessed as tumor growth inhibition at 2 mg/kg, po administered for 11 days after 8 days of tumor implantation; format: functional; settings: read-out: TGI
Procedure, shortened: (§2)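 KARPAS-299 grown as sc tumors in SCID mice. Dosing started when tumors reached about 200 mm³, with four mice per group randomized. Vehicle or compound given by oral sonde once daily for 11 days; vehicle 10% DMSO, 10% Cremophor EL, 15% PEG400, 15% HPCD. Tumor volume taken as (L × W²)/2, measured twice weekly. TGI = [1 − (T − T₀)/(C − C₀)] × 100.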

[9] = target: Insulin-like growth factor 1 receptor (Homo sapiens, UniProt P08069); test: Inhibition of IGF1R activity by TR-FRET assay
Insulin receptor = Insulin receptor (Homo sapiens, UniProt P06213); test: Inhibition of INSR activity by TR-FRET assay
[10] = target: T1, Protein kinase C beta type (Homo sapiens, UniProt P05771); test: Inhibition of PKCb1 activity by fluorescence polarization assay
[11] = Total clearance in cynomolgus monkey at 0.5 mg/kg, iv; format: ADME, organism-based, Macaca fascicularis; parameters: dose 0.5 mg/kg, route intravenous; settings: in vivo
Procedure, shortened: (§3)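 Fasted cynomolgus monkeys, n = 2 per route, given 0.5 mg/kg po or iv in 20% EtOH, 10% Cremophor EL, 15% PEG400, 15% HPCD, 0.02 mol/L HCl in water. Heparinized blood taken at 0.08–48 h (iv) or 0.50–48 h (po). Plasma stored at −80 °C, analyzed by LC-MS/MS. Parameters from noncompartmental analysis.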

[12] = target: RAC-alpha serine/threonine-protein kinase (Homo sapiens, UniProt P31749); test: Inhibition of AKT1 activity by fluorescence polarization assay
[13] = Half-life in cynomolgus monkey at 0.5 mg/kg, po; format: ADME, organism-based, Macaca fascicularis; parameters: dose 0.5 mg/kg, route oral; settings: in vivo; procedure, shortened: as §3
[14] = Oral bioavailability in cynomolgus monkey at 0.5 mg/kg; format: ADME, organism-based, Macaca fascicularis; settings: in vivo; procedure, shortened: as §3
KARPAS-299 [15] = test: Antitumor activity against human KARPAS299 xenografted in SCID mouse assessed as tumor growth inhibition at 20 mg/kg, po administered for 11 days after 8 days of tumor implantation; format: functional; settings: read-out: TGI; procedure, shortened: as §2
[16] = Half-life in cynomolgus monkey at 0.5 mg/kg, iv; format: ADME, organism-based, Macaca fascicularis; parameters: dose 0.5 mg/kg, route intravenous; settings: in vivo; procedure, shortened: as §3
[17] = target: T1, Protein kinase C beta type; test: Inhibition of PKCb2 activity by fluorescence polarization assay
[18] = target: Protein kinase C alpha type (Homo sapiens, UniProt P17252); test: Inhibition of PKCA activity by fluorescence polarization assay
[19] = target: Receptor tyrosine-protein kinase erbB-2 (Homo sapiens, UniProt P04626); test: Inhibition of HER2 activity by TR-FRET assay
[20] = target: RAF proto-oncogene serine/threonine-protein kinase (Homo sapiens, UniProt P04049); test: Inhibition of Raf-1 activity assessed as MEK1/2 phosphorylation
Procedure, shortened: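 Raf-1 activity read as phosphorylation of MEK1/2, detected with europium-labelled anti-phospho-MEK1/2 (Ser217/221) antibody.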

[21] = Cmax in cynomolgus monkey at 0.5 mg/kg, po; format: ADME, organism-based, Macaca fascicularis; parameters: dose 0.5 mg/kg, route oral; settings: in vivo; procedure, shortened: as §3
[22] = Volume of distribution at steady state in cynomolgus monkey at 0.5 mg/kg, iv; format: ADME, organism-based, Macaca fascicularis; parameters: dose 0.5 mg/kg, route intravenous; settings: in vivo, read-out: Vdss; procedure, shortened: as §3
KARPAS-299 [23] = test: Antitumor activity against human KARPAS299 xenografted in SCID mouse assessed as tumor growth inhibition at 6 mg/kg, po administered for 11 days after 8 days of tumor implantation; format: functional; settings: read-out: TGI; procedure, shortened: as §2
KARPAS-299 [24] = test: Antitumor activity against human KARPAS299 xenografted in po dosed SCID mouse assessed as decrease in tumor volume; format: functional, organism-based; procedure, shortened: as §2
[25] = target: Fibroblast growth factor receptor 2 (Homo sapiens, UniProt P21802); test: Inhibition of FGFR2 activity by TR-FRET assay
[26] = target: Tyrosine-protein kinase ABL1 (Homo sapiens, UniProt P00519); test: Inhibition of ABL activity by TR-FRET assay
[27] = AUC in cynomolgus monkey at 0.5 mg/kg, po; format: ADME, organism-based, Macaca fascicularis; parameters: dose 0.5 mg/kg, route oral; settings: plasma; procedure, shortened: as §3
Aurora kinase A = target: T2, Aurora kinase A (Homo sapiens, UniProt O14965); test: Inhibition of Aurora-A activity by fluorescence polarization assay
T2 sequence (O14965 whole entry): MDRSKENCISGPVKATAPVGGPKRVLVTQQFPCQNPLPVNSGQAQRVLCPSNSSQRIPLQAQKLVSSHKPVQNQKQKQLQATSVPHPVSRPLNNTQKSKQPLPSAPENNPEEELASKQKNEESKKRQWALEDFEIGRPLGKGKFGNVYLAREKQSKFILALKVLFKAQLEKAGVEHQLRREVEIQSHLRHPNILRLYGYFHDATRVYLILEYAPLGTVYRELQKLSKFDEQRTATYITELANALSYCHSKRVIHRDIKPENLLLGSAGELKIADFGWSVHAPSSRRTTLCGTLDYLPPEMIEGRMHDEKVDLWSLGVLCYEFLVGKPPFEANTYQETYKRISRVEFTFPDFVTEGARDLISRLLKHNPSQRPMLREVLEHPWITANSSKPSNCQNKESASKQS

[28] = target: Proto-oncogene tyrosine-protein kinase Src (Homo sapiens, UniProt P12931); test: Inhibition of SRC activity by TR-FRET assay

Mast/stem cell growth factor receptor Kit, sequence (P10721 whole entry): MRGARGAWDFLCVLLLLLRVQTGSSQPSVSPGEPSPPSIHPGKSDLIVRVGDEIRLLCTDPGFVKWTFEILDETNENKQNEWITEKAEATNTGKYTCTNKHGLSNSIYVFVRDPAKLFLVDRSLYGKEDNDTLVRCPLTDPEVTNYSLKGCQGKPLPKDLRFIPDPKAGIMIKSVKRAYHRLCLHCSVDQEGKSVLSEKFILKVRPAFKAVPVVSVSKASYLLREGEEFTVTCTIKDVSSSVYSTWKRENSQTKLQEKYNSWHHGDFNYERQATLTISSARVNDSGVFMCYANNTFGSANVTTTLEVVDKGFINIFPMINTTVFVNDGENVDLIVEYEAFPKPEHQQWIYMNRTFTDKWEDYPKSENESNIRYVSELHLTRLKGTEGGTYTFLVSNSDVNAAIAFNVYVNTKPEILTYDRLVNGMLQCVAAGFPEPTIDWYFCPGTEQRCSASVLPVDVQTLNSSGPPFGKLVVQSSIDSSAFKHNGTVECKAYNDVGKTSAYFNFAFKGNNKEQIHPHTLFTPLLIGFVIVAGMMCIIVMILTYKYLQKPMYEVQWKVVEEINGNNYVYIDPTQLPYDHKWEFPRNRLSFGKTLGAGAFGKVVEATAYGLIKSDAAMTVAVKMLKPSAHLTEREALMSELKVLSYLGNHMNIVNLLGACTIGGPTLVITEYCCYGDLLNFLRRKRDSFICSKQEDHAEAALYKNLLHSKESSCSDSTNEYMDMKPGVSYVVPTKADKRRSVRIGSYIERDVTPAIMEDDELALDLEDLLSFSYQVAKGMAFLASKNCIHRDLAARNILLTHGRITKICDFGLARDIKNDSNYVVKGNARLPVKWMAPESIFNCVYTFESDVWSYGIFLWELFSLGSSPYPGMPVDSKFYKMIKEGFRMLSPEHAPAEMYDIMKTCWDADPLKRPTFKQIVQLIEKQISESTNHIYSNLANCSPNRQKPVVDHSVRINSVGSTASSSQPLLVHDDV
ALK tyrosine kinase receptor, sequence (Q9UM73 whole entry): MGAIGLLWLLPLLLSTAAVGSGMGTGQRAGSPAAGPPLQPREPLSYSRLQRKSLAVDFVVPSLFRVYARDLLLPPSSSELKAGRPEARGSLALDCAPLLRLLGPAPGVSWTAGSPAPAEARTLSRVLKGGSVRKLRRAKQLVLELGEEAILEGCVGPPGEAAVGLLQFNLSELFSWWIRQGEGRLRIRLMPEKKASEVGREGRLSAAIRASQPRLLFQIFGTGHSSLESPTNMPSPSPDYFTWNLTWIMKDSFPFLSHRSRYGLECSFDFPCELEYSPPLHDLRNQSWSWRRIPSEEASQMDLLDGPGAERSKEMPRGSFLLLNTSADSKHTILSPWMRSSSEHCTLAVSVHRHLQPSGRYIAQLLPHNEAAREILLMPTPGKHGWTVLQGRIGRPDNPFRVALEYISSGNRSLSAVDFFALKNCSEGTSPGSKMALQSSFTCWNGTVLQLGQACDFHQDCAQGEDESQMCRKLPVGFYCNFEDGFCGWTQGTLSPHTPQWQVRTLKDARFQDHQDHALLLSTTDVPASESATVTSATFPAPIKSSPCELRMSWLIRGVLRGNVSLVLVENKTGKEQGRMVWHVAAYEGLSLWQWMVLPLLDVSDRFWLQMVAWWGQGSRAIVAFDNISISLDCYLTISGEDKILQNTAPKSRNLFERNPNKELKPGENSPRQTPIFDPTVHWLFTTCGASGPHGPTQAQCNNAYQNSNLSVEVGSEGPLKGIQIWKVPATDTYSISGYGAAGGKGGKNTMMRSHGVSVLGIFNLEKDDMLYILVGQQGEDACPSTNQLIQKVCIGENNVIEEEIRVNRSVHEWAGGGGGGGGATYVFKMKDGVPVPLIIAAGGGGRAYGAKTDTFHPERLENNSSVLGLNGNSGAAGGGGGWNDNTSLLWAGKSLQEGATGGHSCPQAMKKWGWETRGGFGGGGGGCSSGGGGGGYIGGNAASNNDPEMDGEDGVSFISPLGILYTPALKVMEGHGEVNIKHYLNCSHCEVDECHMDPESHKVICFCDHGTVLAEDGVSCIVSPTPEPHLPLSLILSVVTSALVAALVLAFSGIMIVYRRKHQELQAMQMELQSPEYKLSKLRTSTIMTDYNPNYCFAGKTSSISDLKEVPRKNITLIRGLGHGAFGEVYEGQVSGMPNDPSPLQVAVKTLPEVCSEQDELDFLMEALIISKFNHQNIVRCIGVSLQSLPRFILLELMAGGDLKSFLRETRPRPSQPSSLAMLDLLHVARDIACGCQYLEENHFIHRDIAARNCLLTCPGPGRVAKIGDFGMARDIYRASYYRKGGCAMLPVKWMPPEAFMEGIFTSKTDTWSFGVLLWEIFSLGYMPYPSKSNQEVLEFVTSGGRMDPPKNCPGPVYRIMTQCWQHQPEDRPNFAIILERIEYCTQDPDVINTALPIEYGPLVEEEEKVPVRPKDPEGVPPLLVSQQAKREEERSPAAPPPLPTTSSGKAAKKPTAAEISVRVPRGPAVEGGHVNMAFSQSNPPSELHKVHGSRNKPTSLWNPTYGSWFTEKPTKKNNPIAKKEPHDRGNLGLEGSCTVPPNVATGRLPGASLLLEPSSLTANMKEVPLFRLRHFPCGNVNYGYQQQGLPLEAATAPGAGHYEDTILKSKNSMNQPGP
Vascular endothelial growth factor receptor 2, sequence (P35968 whole entry): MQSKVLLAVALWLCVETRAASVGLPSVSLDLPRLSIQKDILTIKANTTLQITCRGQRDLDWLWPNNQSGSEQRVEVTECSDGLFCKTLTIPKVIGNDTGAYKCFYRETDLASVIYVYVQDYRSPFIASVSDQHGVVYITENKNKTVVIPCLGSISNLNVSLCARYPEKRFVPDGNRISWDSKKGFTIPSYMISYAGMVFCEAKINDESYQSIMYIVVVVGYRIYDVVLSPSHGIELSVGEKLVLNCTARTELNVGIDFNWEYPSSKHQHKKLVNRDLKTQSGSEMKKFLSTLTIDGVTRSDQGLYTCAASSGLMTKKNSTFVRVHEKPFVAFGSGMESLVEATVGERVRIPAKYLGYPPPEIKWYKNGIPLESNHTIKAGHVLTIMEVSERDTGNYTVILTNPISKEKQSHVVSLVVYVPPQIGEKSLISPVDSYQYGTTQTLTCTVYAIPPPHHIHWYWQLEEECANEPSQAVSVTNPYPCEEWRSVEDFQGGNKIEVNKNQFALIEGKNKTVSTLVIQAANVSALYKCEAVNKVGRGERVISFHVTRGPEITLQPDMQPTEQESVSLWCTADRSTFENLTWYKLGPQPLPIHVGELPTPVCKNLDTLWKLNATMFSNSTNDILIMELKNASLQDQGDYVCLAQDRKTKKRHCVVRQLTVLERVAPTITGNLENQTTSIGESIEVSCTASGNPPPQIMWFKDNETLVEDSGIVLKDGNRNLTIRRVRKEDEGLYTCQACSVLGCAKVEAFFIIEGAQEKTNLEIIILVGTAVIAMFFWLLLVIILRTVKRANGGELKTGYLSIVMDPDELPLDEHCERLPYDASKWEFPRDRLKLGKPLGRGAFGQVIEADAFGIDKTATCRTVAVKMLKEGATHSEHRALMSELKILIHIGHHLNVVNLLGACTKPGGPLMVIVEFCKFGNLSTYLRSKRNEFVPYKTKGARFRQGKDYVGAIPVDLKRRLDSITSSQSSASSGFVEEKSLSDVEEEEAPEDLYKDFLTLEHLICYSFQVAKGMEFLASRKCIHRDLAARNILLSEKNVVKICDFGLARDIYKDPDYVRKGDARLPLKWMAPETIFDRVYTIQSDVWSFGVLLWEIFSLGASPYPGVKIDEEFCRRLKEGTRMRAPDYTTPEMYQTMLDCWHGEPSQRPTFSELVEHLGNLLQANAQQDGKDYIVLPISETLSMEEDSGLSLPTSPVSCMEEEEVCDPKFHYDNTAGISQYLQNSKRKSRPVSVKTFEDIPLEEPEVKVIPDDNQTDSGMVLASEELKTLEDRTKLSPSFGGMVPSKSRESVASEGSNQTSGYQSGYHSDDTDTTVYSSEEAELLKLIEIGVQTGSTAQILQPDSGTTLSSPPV
T1 sequence (P05771 whole entry): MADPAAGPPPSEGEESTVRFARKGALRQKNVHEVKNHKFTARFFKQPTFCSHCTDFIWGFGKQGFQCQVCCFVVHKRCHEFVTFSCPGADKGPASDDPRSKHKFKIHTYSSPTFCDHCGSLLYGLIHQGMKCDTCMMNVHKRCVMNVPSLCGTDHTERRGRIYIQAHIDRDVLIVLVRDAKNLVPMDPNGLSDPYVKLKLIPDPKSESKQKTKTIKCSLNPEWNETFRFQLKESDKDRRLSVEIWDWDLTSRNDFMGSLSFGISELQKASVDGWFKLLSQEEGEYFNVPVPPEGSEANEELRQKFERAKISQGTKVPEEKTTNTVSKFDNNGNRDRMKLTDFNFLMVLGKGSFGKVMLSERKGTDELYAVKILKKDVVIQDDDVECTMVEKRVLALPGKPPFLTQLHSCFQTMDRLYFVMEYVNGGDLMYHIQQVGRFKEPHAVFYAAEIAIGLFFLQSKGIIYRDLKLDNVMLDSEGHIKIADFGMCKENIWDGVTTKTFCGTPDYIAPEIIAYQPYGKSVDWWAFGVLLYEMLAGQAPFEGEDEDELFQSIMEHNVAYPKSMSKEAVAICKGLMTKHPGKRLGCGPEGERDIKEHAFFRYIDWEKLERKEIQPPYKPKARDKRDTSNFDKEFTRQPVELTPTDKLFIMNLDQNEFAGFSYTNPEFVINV
RAC-alpha serine/threonine-protein kinase, sequence (P31749 whole entry): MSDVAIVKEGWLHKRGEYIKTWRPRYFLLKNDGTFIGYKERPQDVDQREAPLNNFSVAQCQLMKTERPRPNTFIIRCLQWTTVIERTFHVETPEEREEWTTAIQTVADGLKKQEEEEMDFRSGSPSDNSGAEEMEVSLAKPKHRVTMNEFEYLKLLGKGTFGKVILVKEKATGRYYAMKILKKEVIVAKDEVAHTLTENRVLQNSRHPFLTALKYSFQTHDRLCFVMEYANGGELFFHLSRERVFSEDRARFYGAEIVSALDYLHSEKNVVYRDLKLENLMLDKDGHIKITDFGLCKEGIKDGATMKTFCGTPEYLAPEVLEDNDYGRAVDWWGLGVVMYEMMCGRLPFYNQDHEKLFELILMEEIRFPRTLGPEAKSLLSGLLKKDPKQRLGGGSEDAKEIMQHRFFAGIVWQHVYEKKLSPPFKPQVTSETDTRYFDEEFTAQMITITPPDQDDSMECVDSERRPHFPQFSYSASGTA

## CC1(C)c2cc(N3CCN(C4COC4)CC3)c(CCC3CCCC3)cc2C(=O)c2c1[nH]c1cc(C#N)ccc21
[1]
  IC50: > 5000 nM
[2]
  microsomal CLint at 1 µM: 17.8 µL/min/mg
KARPAS-299 [3]
  IC50: 544 nM
[4]
  IC50: > 5000 nM
[5]
  IC50: > 5000 nM
[6]
  microsomal CLint at 1 µM: 44.7 µL/min/mg

## Cc1cc2c(cc1N1CCN(C3COC3)CC1)C(C)(C)c1[nH]c3cc(C#N)ccc3c1C2=O
[1]
  IC50: 60.8 nM
[2]
  microsomal CLint at 1 µM: 22.6 µL/min/mg
KARPAS-299 [3]
  IC50: 14.8 nM
[4]
  IC50: > 5000 nM
[5]
  IC50: 49.8 nM
[7]
  IC50: 10.6 nM
[6]
  microsomal CLint at 1 µM: 7 µL/min/mg

## CC(C)c1cc2c(cc1N1CCN(C3COC3)CC1)C(C)(C)c1[nH]c3cc(C#N)ccc3c1C2=O
[1]
  IC50: > 5000 nM
[2]
  microsomal CLint at 1 µM: 17.4 µL/min/mg
KARPAS-299 [3]
  IC50: 118 nM
[4]
  IC50: > 5000 nM
[5]
  IC50: > 5000 nM
[7]
  IC50: 66.4 nM
[6]
  microsomal CLint at 1 µM: 4.1 µL/min/mg

## CCc1cc2c(cc1N1CCN(C3COC3)CC1)C(C)(C)c1[nH]c3cc(C#N)ccc3c1C2=O
KARPAS-299 [8]
  inhibition in vivo at 2 mg/kg: 49%
[9]
  IC50: > 50000 nM
[1]
  IC50: > 5000 nM
Insulin receptor
  IC50: 460 nM
[2]
  microsomal CLint at 1 µM: 17 µL/min/mg
[10]
  IC50: > 50000 nM
[11]
  clearance: 0.73 mL/min/kg
[12]
  IC50: > 50000 nM
KARPAS-299 [3]
  IC50: 12.8 nM
[13]
  half-life: 6.25 h
[4]
  IC50: > 5000 nM
[14]
  bioavailability: 28.2%
KARPAS-299 [15]
  inhibition in vivo at 20 mg/kg: 119%
[16]
  half-life: 5.3 h
[17]
  IC50: > 50000 nM
[5]
  IC50: > 5000 nM
[18]
  IC50: > 50000 nM
[19]
  IC50: > 50000 nM
[20]
  IC50: > 50000 nM
[21]
  Cmax: 327 ng/mL
[6]
  microsomal CLint at 1 µM: 4.5 µL/min/mg
[22]
  Vd: 0.296 L/kg
KARPAS-299 [23]
  inhibition in vivo at 6 mg/kg: 103%
KARPAS-299 [24]
  Activity: Dose-dependent effect
[25]
  IC50: > 50000 nM
[26]
  IC50: > 50000 nM
[27]
  AUC: 3270 ng·h/mL
Aurora kinase A
  IC50: > 50000 nM
[28]
  IC50: > 50000 nM

## CCCc1cc2c(cc1N1CCN(C3COC3)CC1)C(C)(C)c1[nH]c3cc(C#N)ccc3c1C2=O
[1]
  IC50: > 5000 nM
[2]
  microsomal CLint at 1 µM: 19.4 µL/min/mg
KARPAS-299 [3]
  IC50: 25.3 nM
[4]
  IC50: > 5000 nM
[5]
  IC50: > 5000 nM
[7]
  IC50: 15.1 nM
[6]
  microsomal CLint at 1 µM: 4.7 µL/min/mg

## C#Cc1cc2c(cc1N1CCN(C3COC3)CC1)C(C)(C)c1[nH]c3cc(C#N)ccc3c1C2=O
[1]
  IC50: 455 nM
[2]
  microsomal CLint at 1 µM: 18.9 µL/min/mg
[4]
  IC50: > 5000 nM
[5]
  IC50: 2420 nM
[7]
  IC50: 2.7 nM
[6]
  microsomal CLint at 1 µM: 2.1 µL/min/mg

## CC1(C)c2cc(N3CCN(C4COC4)CC3)ccc2C(=O)c2c1[nH]c1cc(C#N)ccc21
[1]
  IC50: 137 nM
[4]
  IC50: > 5000 nM
[5]
  IC50: 83.9 nM
